# Measured values: ChEMBL document CHEMBL2062424, “Bioactive sesquiterpenoids from the rhizomes of Acorus calamus” (J Nat Prod, 2012)
# Activity calls are given as the source filed them. No cut-off for these calls is given here.
# Experiments:
# Assay type in all cases: functional, cell-based
# [1] = system: HCT-8; experiment: Cytotoxicity against human HCT8 cells by MTT assay
# [2] = system: Bel-7402; experiment: Cytotoxicity against human Bel7402 cells by MTT assay
# [3] = system: BGC-823; experiment: Cytotoxicity against human BGC823 cells by MTT assay
# [4] = system: A549; experiment: Cytotoxicity against human A549 cells by MTT assay
# [5] = system: A2780; experiment: Cytotoxicity against human A2780 cells by MTT assay
# [6] = system: HepG2; experiment: Hepatoprotective activity against N-acetyl-p-aminophenol-induced toxicity in human HepG2 cells at 10 uM after 48 hrs by MTT assay
# How it was run: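 HepG2 cells kept in DMEM with 10% fetal calf serum plus penicillin/streptomycin at 37 °C, 5% CO2, passaged with 0.25% trypsin/0.02% EDTA. After seeding and overnight incubation, 10 μM test sample added together with APAP (8 mM final) for 48 h. MTT (0.5 mg/mL) added for 4 h, formazan dissolved in DMSO, absorbance at 570 nm. Bicyclol 10 μM as positive control; mean ± SD, n = 3.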
Compound,IC50 [1] [µM],IC50 [2] [µM],IC50 [3] [µM],IC50 [4] [µM],IC50 [5] [µM],Activity [6]
CC1=C[C@@H](O)[C@@]2(CC1=O)[C@@H](C(C)C)C(=O)C[C@@H]2C (relative stereo),> 10,> 10,> 10,> 10,> 10,
CC1=C[C@H](O)[C@]2(CC1=O)[C@H](C)CC(=O)[C@H]2C(C)C [CALAMUSIN E],> 10,> 10,> 10,> 10,> 10,
C[C@@H]1CC[C@]2(O)O[C@]13C=C(C(C)(C)O)C(=O)[C@H]3[C@@H]2C [CALAMUSIN B],> 10,> 10,> 10,> 10,> 10,
C[C@@H]1C(=O)CC[C@@H](C)[C@]2(O)C=C(C(C)(C)O)C(=O)[C@@H]12 [CALAMUSIN A],> 10,> 10,> 10,> 10,> 10,
C[C@]1(O)CC[C@H](O)[C@@]2(C)CCC(=O)C=C12 [CALAMUSIN I],> 10,> 10,> 10,> 10,> 10,Active
CC(C)[C@]1(O)C(=O)C[C@H](C)[C@@]12CC[C@](C)(O)C(=O)C2,> 10,> 10,> 10,> 10,> 10,Active
CC1=CCC23OC(C(C)(C)O)(CC12O)C(=O)C=C3C (racemic),> 10,> 10,> 10,> 10,> 10,Active
CC(C)=C1C(=O)C[C@@H](C)[C@@]2(O)CC[C@H](C)C(=O)[C@@H]12 [CALAMUSIN G],> 10,> 10,> 10,> 10,> 10,Active
Cc1ccc(C(C)C)c2c1[C@H](O)C[C@@](C)(O)[C@H]2O [CALAMUSIN H],> 10,> 10,> 10,> 10,> 10,
